Experimental data taken from article PMC3501595 (Biochemical pharmacology, 2012).

How the values were obtained:
[1] = target: T1, topoisomerase IIα (Homo sapiens, UniProt P11388); assay: kDNA decatenation assay at […] ATP; format: biochemical
[2] = target: T1, topoisomerase IIα; assay: kDNA decatenation gel assay; format: biochemical
Procedure, shortened: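 Recombinant full-length human topoisomerase IIα. Decatenation: catenated kDNA networks released as individual minicircles in an ATP-dependent reaction, resolved on gel. Cleavage: closed circular pBR322 converted to linear DNA at 37 °C. All components were mixed on ice before the test compound was added. Complexes were trapped with SDS and resolved by ethidium bromide gel electrophoresis.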

[3] = target: topoisomerase IIβ (Homo sapiens, UniProt Q02880); assay: cellular ICE assay of covalent enzyme-DNA complexes in K562 cells; format: cell-based
[4] = target: T2, topoisomerase I (Homo sapiens, UniProt P11387); assay: pBR322 DNA relaxation gel assay; format: biochemical
T2 sequence (P11387 2-765): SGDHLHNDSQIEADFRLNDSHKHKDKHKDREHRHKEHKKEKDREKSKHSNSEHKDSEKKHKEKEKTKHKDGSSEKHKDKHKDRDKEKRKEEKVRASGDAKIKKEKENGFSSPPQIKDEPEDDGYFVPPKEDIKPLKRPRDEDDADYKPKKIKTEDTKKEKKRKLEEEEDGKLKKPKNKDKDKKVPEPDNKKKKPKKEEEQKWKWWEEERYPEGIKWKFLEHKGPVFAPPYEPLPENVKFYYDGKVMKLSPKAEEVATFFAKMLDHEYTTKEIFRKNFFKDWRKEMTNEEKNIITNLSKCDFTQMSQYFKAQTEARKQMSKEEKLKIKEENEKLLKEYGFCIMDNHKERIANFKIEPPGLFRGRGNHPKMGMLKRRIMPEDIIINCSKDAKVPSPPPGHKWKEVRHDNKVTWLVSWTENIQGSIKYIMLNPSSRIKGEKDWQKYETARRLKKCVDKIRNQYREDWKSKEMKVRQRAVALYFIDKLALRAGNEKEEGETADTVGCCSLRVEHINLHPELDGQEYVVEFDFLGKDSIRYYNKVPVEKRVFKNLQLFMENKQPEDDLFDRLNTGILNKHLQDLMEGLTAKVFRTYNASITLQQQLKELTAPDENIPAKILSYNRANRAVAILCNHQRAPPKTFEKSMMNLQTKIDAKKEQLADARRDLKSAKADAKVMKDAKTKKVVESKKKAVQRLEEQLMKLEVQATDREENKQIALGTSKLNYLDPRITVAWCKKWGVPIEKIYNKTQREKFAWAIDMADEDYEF

[5] = target: T3, yeast topoisomerase II (Saccharomyces cerevisiae, UniProt P06786); assay: ATP/NADH-coupled DNA-independent ATPase assay, purified enzyme; format: biochemical
T3 sequence (P06786 1-1428): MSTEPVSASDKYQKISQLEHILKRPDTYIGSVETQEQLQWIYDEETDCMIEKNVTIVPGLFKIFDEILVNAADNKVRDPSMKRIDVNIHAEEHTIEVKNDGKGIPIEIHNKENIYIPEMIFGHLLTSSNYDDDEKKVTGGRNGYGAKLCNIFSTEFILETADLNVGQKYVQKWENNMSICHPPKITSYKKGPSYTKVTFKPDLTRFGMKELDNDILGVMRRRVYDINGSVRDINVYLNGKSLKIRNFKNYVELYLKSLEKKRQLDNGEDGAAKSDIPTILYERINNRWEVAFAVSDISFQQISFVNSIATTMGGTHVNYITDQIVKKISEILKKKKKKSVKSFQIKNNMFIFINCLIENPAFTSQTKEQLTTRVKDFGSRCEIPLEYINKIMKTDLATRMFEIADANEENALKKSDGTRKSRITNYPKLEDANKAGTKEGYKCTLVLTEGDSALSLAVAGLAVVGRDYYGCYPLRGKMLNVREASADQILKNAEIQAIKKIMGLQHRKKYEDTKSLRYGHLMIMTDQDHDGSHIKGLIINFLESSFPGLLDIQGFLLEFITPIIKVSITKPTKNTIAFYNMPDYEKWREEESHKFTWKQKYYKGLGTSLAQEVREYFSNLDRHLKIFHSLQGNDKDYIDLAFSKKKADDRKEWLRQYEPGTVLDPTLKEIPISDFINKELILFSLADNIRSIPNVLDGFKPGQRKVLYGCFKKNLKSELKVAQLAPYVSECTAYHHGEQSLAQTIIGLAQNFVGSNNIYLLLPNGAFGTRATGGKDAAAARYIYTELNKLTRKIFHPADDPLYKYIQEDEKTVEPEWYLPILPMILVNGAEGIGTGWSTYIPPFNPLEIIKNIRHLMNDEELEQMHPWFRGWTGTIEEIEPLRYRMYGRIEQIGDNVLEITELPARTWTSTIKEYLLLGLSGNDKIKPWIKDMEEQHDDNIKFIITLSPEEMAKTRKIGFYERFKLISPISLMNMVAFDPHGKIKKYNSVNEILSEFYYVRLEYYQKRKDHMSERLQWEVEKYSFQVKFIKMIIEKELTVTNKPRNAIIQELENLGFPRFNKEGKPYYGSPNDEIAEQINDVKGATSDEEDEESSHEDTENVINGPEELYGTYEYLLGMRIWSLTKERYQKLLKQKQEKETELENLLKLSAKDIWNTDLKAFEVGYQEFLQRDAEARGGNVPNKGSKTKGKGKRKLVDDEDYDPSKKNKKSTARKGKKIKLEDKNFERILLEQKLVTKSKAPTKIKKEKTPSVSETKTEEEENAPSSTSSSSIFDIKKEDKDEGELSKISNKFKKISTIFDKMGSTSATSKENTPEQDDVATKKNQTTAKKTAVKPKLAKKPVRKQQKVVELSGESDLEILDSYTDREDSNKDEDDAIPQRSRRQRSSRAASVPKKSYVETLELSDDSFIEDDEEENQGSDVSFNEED

T1 sequence (P11388 whole entry): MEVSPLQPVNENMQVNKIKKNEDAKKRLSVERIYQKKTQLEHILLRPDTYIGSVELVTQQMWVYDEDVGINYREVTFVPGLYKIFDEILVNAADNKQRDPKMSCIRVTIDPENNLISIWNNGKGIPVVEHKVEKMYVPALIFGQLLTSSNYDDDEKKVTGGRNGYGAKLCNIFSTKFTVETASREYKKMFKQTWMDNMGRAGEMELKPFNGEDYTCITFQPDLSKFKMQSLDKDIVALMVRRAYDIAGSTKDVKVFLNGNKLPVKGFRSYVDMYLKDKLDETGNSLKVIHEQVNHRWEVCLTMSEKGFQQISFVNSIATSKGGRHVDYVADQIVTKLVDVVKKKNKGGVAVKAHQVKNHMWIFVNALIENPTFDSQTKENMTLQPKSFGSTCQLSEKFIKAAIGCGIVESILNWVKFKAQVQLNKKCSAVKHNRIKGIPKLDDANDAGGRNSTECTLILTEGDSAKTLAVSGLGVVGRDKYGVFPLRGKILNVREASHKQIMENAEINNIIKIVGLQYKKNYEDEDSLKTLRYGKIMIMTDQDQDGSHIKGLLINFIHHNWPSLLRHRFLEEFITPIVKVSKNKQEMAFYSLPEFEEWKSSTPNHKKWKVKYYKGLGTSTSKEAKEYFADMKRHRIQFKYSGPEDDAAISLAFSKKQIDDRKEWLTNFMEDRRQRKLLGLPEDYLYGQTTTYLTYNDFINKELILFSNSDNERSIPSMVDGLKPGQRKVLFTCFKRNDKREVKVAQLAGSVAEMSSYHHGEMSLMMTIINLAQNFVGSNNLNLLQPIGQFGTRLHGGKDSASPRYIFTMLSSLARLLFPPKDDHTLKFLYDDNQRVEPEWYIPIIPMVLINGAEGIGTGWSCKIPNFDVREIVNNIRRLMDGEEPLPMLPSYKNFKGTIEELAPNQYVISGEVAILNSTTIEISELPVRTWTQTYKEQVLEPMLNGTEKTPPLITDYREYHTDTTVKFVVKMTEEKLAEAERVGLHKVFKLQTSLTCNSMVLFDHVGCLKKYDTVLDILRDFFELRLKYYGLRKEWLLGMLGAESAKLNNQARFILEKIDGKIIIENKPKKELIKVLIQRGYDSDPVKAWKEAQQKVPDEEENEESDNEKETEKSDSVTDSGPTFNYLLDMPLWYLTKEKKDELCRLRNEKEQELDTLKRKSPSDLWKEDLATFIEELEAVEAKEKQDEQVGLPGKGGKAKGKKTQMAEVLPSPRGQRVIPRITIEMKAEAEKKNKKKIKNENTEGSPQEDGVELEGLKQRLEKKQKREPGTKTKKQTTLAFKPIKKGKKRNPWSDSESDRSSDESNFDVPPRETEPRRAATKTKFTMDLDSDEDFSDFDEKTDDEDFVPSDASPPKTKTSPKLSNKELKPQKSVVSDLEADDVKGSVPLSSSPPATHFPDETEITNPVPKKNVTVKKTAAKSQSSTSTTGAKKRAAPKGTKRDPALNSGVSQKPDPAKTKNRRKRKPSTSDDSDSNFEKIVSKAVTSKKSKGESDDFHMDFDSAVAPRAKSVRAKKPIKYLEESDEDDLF
topoisomerase IIβ, sequence (Q02880 2-1626): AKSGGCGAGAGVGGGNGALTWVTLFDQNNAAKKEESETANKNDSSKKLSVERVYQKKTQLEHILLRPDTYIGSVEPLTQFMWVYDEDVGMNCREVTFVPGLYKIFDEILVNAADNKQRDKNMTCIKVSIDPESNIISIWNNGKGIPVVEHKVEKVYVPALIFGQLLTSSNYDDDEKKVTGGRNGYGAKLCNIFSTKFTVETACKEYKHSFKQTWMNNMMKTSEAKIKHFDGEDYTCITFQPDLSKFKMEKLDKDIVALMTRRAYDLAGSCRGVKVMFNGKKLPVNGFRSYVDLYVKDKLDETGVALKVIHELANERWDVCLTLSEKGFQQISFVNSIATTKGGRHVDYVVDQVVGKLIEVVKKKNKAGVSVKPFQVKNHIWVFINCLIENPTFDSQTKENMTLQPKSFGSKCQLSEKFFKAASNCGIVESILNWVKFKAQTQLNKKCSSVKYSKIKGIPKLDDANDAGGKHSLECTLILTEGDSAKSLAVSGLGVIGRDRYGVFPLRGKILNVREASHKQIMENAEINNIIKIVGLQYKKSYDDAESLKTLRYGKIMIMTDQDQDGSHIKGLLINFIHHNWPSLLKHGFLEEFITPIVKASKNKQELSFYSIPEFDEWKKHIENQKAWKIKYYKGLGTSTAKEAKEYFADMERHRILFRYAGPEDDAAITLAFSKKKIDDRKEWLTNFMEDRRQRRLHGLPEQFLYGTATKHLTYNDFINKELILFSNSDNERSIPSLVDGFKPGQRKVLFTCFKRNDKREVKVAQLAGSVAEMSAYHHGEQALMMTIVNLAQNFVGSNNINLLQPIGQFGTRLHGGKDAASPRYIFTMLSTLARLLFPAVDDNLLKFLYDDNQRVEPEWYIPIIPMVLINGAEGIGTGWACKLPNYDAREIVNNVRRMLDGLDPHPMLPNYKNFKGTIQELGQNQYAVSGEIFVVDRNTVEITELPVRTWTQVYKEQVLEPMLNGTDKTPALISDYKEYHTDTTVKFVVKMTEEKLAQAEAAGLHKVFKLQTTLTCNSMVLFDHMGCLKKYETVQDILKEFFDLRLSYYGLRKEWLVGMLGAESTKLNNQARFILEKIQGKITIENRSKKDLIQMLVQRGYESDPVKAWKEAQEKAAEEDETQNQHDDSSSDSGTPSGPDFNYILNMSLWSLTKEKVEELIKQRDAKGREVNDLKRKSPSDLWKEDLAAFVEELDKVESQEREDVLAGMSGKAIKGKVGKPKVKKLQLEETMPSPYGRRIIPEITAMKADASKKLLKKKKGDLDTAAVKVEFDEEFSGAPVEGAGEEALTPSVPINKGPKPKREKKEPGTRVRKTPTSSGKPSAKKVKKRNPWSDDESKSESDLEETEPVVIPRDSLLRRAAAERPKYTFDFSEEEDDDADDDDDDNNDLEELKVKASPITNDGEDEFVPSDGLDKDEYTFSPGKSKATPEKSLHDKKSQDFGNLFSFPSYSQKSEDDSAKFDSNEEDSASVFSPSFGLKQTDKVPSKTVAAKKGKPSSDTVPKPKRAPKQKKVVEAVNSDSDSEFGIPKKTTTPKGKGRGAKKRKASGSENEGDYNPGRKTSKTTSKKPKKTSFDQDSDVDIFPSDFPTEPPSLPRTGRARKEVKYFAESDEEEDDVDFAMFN

Row | SMILES | IC50 [1] | IC50 [2] | cellular ICE assay of covalent enzyme-DNA complexes in K562 cells [3] | IC50 [4] | Ki [5]
1 | Nc1ncnc2c1ncn2[C@@H]1O[C@H](COP(=O)(O)OP(=O)(O)NP(=O)(O)O)[C@@H](O)[C@H]1O [AMP-PNP] | 2000 ± 400 nM |  |  |  | 
2 | CN1CCN(c2ccc3nc(-c4c(N)c5c(F)cccc5[nH]c4=O)[nH]c3c2)CC1 [dovitinib] |  | 13 ± 4 µM | Both dovitinib and etoposide also induced concentration dependent increases in the amount of the topoisomerase IIβ-covalent complex | 6.2 ± 1.7 µM | 2400 ± 1500 nM
3 | COc1cc([C@@H]2c3cc4c(cc3[C@@H](O[C@@H]3O[C@@H]5CO[C@@H](C)O[C@H]5[C@H](O)[C@H]3O)[C@H]3COC(=O)[C@H]23)OCO4)cc(OC)c1O [etoposide, reference compound] |  |  | Both dovitinib and etoposide also induced concentration dependent increases in the amount of the topoisomerase IIβ-covalent complex |  | 
